Active and inactive are the calls of the source. The rule behind the calls is not given here.
Experiments:
[1] = target: Mast/stem cell growth factor receptor Kit (Homo sapiens, UniProt P10721); test: Inhibition of wild type TEL fused c-KIT (unknown origin) transfected in mouse BAF3 cells assessed as growth inhibition after 72 hrs by CCK8 assay; format: cell-based; details: baf3, 72 h
How it was run: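 IL-3 independent BaF3 cells stably expressing tel-c-KIT wt or tel-c-KIT T670I, grown in RPMI 1640 with 10% FBS, 2% L-glutamine, 37 °C, 5% CO2. Suspension cells at 1.5 to 5 × 10^4 cells/mL mixed with serial compound dilutions and incubated 72 h. Viability read by CCK-8 absorbance at 450 nm, normalized to DMSO; GI50 from curve fit. Selectivity is wt GI50 over T670I GI50.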

[2] = system: Mast/stem cell growth factor receptor Kit (Homo sapiens), P10721 [V559A]; test: Inhibition of TEL fused c-KIT V559A mutant (unknown origin) transfected in mouse BAF3 cells assessed as growth inhibition after 72 hrs by CCK8 assay; format: cell-based
How it was run: (§1)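 Tel-c-KIT-transformed BaF3 lines (IL-3 independent) kept in RPMI 1640 with 10% FBS, 2% L-glutamine and pen/strep. Cells at 1.5 to 5 × 10^4 cells/mL mixed with graded compound and incubated 72 h at 37 °C, 5% CO2. Viability by CCK-8 absorbance at 450 nm, normalized to DMSO. GI50 from dose–response fit.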

[3] = system: Mast/stem cell growth factor receptor Kit (Homo sapiens), P10721 [V559G]; test: Inhibition of TEL fused c-KIT V559G mutant (unknown origin) transfected in mouse BAF3 cells assessed as growth inhibition after 72 hrs by CCK8 assay; format: cell-based; how it was run: as §1
[4] = system: Mast/stem cell growth factor receptor Kit (Homo sapiens), P10721 [L576P]; test: Inhibition of TEL fused c-KIT L576P mutant (unknown origin) transfected in mouse BAF3 cells assessed as growth inhibition after 72 hrs by CCK8 assay; format: cell-based; how it was run: as §1
[5] = system: Mast/stem cell growth factor receptor Kit (Homo sapiens), P10721 [V654A]; test: Inhibition of TEL fused c-KIT V654A mutant (unknown origin) transfected in mouse BAF3 cells assessed as growth inhibition after 72 hrs by CCK8 assay; format: cell-based; how it was run: as §1
[6] = system: Mast/stem cell growth factor receptor Kit (Homo sapiens), P10721 [D820E]; test: Inhibition of TEL fused c-KIT D820E mutant (unknown origin) transfected in mouse BAF3 cells assessed as growth inhibition after 72 hrs by CCK8 assay; format: cell-based; how it was run: as §1
[7] = system: GISTT1; test: Antiproliferative activity against human GISTT1 cells harboring c-KIT 560 to 578 deletion mutant incubated for 72 hrs by CCK8 assay; format: functional; details: GISTT1, 72 h
How it was run: (§2)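 Adherent GIST cells seeded at 1.5-5 × 10^4 cells/mL and left overnight at 37 °C, 5% CO2. Medium then replaced with medium holding serial compound dilutions; 72 h incubation. Viability by CCK-8, absorbance at 450 nm, normalized to DMSO control; GI50 from dose-response fit.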

[8] = system: GIST882; test: Antiproliferative activity against human GIST882 cells harboring c-KIT K642E mutant incubated for 72 hrs by CCK8 assay; format: functional; details: GIST882, 72 h; how it was run: as §2
[9] = system: GISTT1; test: Antiproliferative activity against human GISTT1 cells harboring c-KIT 560 to 578 deletion/T670I double mutant incubated for 72 hrs by CCK8 assay; format: functional; details: GISTT1, 72 h; how it was run: as §2
[10] = Antiproliferative activity against human GIST5R cells harboring c-KIT 560 to 578 deletion/T670I double mutant incubated for 72 hrs by CCK8 assay; format: functional; how it was run: as §2
[11] = Antiproliferative activity against human GIST48B cells incubated for 72 hrs by CCK8 assay; format: functional; how it was run: as §2
[12] = Antitumor activity against human GIST5R cells xenografted in nude mouse assessed as tumor weight at 100 mg/kg, po administered […] via gavage for 28 days (reference value: 0.59g); format: functional
How it was run: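 Female nu/nu mice (5 weeks old) given subcutaneous right-flank GIST-5R cells in Matrigel. Dosing began at tumors of 200-400 mm3; randomized, 4 mice per group. Daily oral dosing (QD) at 25, 50 or 100 mg/kg in 0.5% methylcellulose/0.4% Tween80, or vehicle alone, for 28 days. Body weight and tumor volume, (W²×L)/2, measured daily; mean±SEM.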

[13] = system: Mast/stem cell growth factor receptor Kit (Homo sapiens), P10721 [UNDEFINED MUTATION]; details: GISTT1, 1 uM
[14] = system: Mast/stem cell growth factor receptor Kit (Homo sapiens), P10721 [UNDEFINED MUTATION]; details: GISTT1, 1 uM; remark: listed apart in the source
[15] = system: Mast/stem cell growth factor receptor Kit (Homo sapiens), P10721 [UNDEFINED MUTATION]; details: 1 uM

Mast/stem cell growth factor receptor Kit (Homo sapiens), P10721 [UNDEFINED MUTATION], sequence (P10721 whole entry, looked up, change not shown): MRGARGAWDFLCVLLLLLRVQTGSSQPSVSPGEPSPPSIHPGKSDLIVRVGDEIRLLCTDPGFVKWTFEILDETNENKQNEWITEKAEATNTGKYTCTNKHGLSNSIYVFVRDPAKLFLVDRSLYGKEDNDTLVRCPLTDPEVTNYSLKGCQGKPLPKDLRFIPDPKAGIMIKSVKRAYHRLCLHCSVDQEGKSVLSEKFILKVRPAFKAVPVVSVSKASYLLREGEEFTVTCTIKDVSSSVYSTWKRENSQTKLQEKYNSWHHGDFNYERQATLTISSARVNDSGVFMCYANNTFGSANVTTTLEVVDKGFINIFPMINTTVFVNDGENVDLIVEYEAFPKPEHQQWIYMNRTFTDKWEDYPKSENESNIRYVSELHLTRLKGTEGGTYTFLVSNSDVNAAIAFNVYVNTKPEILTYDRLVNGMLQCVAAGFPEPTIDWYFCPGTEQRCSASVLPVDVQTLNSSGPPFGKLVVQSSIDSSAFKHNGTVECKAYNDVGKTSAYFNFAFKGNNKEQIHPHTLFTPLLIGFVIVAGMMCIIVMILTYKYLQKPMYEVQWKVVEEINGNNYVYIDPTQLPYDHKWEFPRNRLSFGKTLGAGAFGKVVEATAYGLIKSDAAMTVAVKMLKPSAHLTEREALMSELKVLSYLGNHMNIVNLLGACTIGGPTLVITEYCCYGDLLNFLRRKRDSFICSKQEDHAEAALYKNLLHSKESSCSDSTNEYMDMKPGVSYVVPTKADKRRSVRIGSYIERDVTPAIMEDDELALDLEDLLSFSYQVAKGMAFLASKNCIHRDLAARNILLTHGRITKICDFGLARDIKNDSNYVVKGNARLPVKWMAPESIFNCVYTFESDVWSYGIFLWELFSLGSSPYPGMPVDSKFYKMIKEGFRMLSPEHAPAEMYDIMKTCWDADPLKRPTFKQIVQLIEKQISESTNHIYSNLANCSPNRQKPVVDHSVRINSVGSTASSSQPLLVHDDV
Mast/stem cell growth factor receptor Kit (Homo sapiens), P10721 [V559G], sequence (P10721 whole entry V559G, the tested form may be a part): as the sequence (P10721 whole entry, looked up, change not shown) above, with V559G counted along it
Mast/stem cell growth factor receptor Kit (Homo sapiens), P10721 [L576P], sequence (P10721 whole entry L576P, the tested form may be a part): as the sequence (P10721 whole entry, looked up, change not shown) above, with L576P counted along it
Mast/stem cell growth factor receptor Kit (Homo sapiens), P10721 [D820E], sequence (P10721 whole entry D820E, the tested form may be a part): as the sequence (P10721 whole entry, looked up, change not shown) above, with D820E counted along it
Mast/stem cell growth factor receptor Kit, sequence (P10721 whole entry, the tested form may be a part): as the sequence (P10721 whole entry, looked up, change not shown) above
Mast/stem cell growth factor receptor Kit (Homo sapiens), P10721 [V654A], sequence (P10721 whole entry V654A, the tested form may be a part): as the sequence (P10721 whole entry, looked up, change not shown) above, with V654A counted along it
Mast/stem cell growth factor receptor Kit (Homo sapiens), P10721 [V559A], sequence (P10721 whole entry V559A, the tested form may be a part): as the sequence (P10721 whole entry, looked up, change not shown) above, with V559A counted along it

GI50 [1]: 364 nM | GI50 [2]: 5 nM | GI50 [3]: 1 nM | GI50 [4]: 115 nM | GI50 [5]: 2300 nM | GI50 [6]: 267 nM | inhibition [13]: inactive | inhibition [14]: inactive | inhibition [15]: inactive
SMILES: Cc1ccc(NC(=O)c2ccc(CN3CCN(C)CC3)cc2)cc1Nc1nccc(-c2cccnc2)n1 [IMATINIB]
GI50 [7]: 26 nM | GI50 [8]: 58 nM | GI50 [9]: > 10000 nM | GI50 [10]: > 10000 nM | GI50 [11]: > 10000 nM | Activity [12]: 0.41 g

From ChEMBL document CHEMBL4304743, “Discovery of ( E)- N1-(3-Fluorophenyl)- N3-(3-(2-(pyridin-2-yl)vinyl)-1 H-indazol-6-yl)malonamide (CHMFL-KIT-033) as a Novel c-KIT T670I Mutant Selective Kinase Inhibitor for Gastrointestinal Stromal Tumors (GISTs)” (J Med Chem, 2019)
